The values below come from PMC10107792 (Chemistry (Weinheim an Der Bergstrasse, Germany), 2022).

“And” between values parts separate entries of the source, which are not always exact repeats. Equal values may be shown once.

For one assay, the system named is P. aeruginosa PAO1. Type of assay: cell-based. Particulars: growth inhibition, OD 600 nm.
A further assay relates to E. coli ΔtolC. As to the kind of experiment: Growth inhibition of E. coli ΔtolC. Type of assay: cell-based. To be noted: conjugate vs. non-conjugated 9, E. coli ΔtolC.
A further assay concerns the target T1, MraY from S. aureus (Staphylococcus aureus, UniProt Q2FZ93).
T1 sequence (Q2FZ93 1-321): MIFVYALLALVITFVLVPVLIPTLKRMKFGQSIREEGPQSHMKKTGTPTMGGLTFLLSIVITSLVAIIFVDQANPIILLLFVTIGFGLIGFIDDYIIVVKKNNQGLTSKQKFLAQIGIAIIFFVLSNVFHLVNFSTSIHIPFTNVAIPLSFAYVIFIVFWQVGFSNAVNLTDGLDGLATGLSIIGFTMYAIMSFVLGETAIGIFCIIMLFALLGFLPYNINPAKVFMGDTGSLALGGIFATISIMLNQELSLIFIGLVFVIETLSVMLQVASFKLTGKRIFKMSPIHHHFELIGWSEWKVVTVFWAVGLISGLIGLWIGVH
The class given is biochemical. An outline of the steps: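 S. aureus MraY crude membranes (final total protein ~1 mg/mL) with 50 μM undecaprenyl phosphate and 7.5 μM dansylated Park's nucleotide in 100 mM Tris-HCl pH 7.5, 200 mM KCl, 10 mM MgCl2, 0.1% Triton X-100. Fluorescence followed over time (ex 355/em 520 nm). Rate from 0–2 min linear regression; sigmoidal fit against log concentration gives IC50 ± SD. Variant: membranes pretreated with 1 mM diamide, 0 °C, 20 min (final 50 μM).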

The next assay relates to E. coli DH5α. The class given is cell-based. To be noted: growth inhibition, efflux-competent strain, OD 600 nm.
The next assay relates to MraY. Particulars: read-out: MraY inhibition IC50; in vitro; ref 15c; cited from earlier work.
The test system of a further assay is S. aureus. Particulars: ref 15c; cited from earlier work.

By IC50 is commonly meant the point on the concentration scale where inhibition reaches its midpoint. For `CC(=O)Oc1cccc(C(=O)N[C@H]2COC(=O)[C@@H](NC(=O)c3cccc(OC(C)=O)c3OC(C)=O)[C@H](CCCNC(=O)CCSSCCCCCCCCCCC(=O)NC[C@H](NC(=O)[C@H](CCCCN)NC(=O)N[C@H](C(=O)O)C(C)C)C(=O)NCCCN[C@@H](C[C@H]3O[C@@H](n4ccc(=O)[nH]c4=O)[C@H](O)[C@@H]3O)C(=O)O)OC(=O)[C@@H](NC(=O)c3cccc(OC(C)=O)c3OC(C)=O)COC2=O)c1OC(C)=O` [(AcO)EntKL‐SS‐9], in the assay on P. aeruginosa PAO1, the “IC50 (P. aeruginosa PAO1)” value was more than 100 µg/mL. Besides, the “fold increase of antibacterial activity relative to 9” value in the assay on E. coli ΔtolC is on record as “ca. 11 fold”. The IC50 against MraY from S. aureus is 123 nM and 89 nM. In the assay on E. coli DH5α, the “IC50 (E. coli DH5α)” value is more than 100 µg/mL.

`CO[C@H]1[C@H](O[C@H]([C@H]2O[C@@H](n3ccc(=O)[nH]c3=O)[C@H](O)[C@@H]2O)[C@H](NCCCNC(=O)[C@@H](NC(=O)[C@@H](NC(=O)N[C@H](C(=O)O)C(C)C)[C@@H]2CCNC(=N)N2)[C@@H](OC(=O)CCCCCCCCCCCCC(C)C)C(C)C)C(=O)O)O[C@H](CN)[C@H]1O` [Compound 5, muraymycin B8]: the IC50 in the assay on MraY was 4 ± 0.7 pM. Also, the “antibacterial activity against S. aureus” value in the assay with S. aureus is “promising antibacterial activity”.
